Measurements from ChEMBL document CHEMBL3351594, “Cytotoxic dimeric epipolythiodiketopiperazines from the ascomycetous fungus Preussia typharum” (J Nat Prod, 2014).
Calls of active or inactive are those of the source. The calls are words filed in the database; no cut-off is given here.

Legend:
MCF7 = assay: Cytotoxicity against human MCF7 cells by SRB method; format: functional
Procedure, shortened: (§1)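 NCI-60 in vitro drug screening panel. Values are the molar concentrations giving 50% growth inhibition (GI50) and total growth inhibition (TGI).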

A549 = assay: Cytotoxicity against human A549 cells by SRB method; format: functional; procedure, shortened: as §1
[1] = Cytotoxicity against human OVCAR8 cells by SRB method; format: functional; procedure, shortened: as §1
SF-268 = assay: Cytotoxicity against human SF268 cells by SRB method; format: functional; procedure, shortened: as §1
SK-MEL-28 = assay: Cytotoxicity against human SK-MEL-28 cells by SRB method; format: functional; procedure, shortened: as §1
[2] = Cytotoxicity against human UACC62 cells assessed as inhibition of colony formation at 5 nM incubated for 4 hrs followed by compound washout measured after 14 days relative to vehicle-treated control; format: functional; details: UACC-62
Procedure, shortened: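 Clonogenic test: 600 UACC-62 cells (RPMI1640, 10% FBS, gentamicin) adhered, exposed 4 h to vehicle (DMSO) or compound, washed with DPBS, fresh medium, grown 14 days; fixed, 0.5% crystal violet in 10% methanol, colonies counted; duplicate/triplicate, n = 2–4 experiments; one-way ANOVA with Dunnett's vs vehicle.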

MDA-MB-435 = assay: Cytotoxicity against human MDA-MB-435 cells by SRB method; format: functional; procedure, shortened: as §1
SN12C = assay: Cytotoxicity against human SN12C cells by SRB method; format: functional
Procedure, shortened: (§2)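 NCI-60 in vitro screen panel of human tumor lines; GI50 (molar concentration giving 50% growth inhibition) and TGI (total growth inhibition) taken from dose–response data.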

[3] = Cytotoxicity against human HCT116 cells by SRB method; format: functional; procedure, shortened: as §1
TK-10 = assay: Cytotoxicity against human TK10 cells by SRB method; format: functional; procedure, shortened: as §2
SK-MEL-5 = assay: Cytotoxicity against human SK-MEL-5 cells by SRB method; format: functional; procedure, shortened: as §2
HeLa [4] = assay: Cytotoxicity against human HeLa cells; format: functional
[5] = Antitumor activity against human UACC62 cells xenografted in athymic nude mouse at 1.5 mg/kg, ip administered every 4 days relative to untreated control; format: functional, UACC-62; details: route intraperitoneal
Procedure, shortened: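 Female athymic nude mice received 2 × 10^6 UACC-62 cells sc into each flank, bilaterally. They were randomized at median tumor volume 150 mm3, n = 5 mice/group. Dosing was ip at 1.5 mg/kg every 4 days, in DMSO–Cremophor (1:1) diluted in 200 μL DPBS (DMSO and Cremophor ≤2.5% final). Tumors were measured twice weekly by caliper. T/C% = (treated final − initial mean volume) ÷ (untreated final − initial) × 100.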

HL-60(TB) = assay: Cytotoxicity against human HL-60(TB) cells by SRB method; format: functional
Procedure, shortened: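 Tested in the NCI-60 in vitro screening panel. GI50 is the molar concentration giving 50% growth inhibition, and TGI is the molar concentration giving total growth inhibition.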

[6] = Cytotoxicity against human NCI-ADR-RES cells by SRB method; format: functional; procedure, shortened: as §1
[7] = Cytotoxicity against human MIAPaCa2 cells after 24 hrs by MTT assay; format: functional, cell-based; details: MIA PaCa-2, 24 h
[8] = Cytotoxicity against human UO31 cells by SRB method; format: functional; procedure, shortened: as §2
[9] = Cytotoxicity against human Hs578T cells by SRB method; format: functional; details: Hs-578T; procedure, shortened: as §1
NCI-H23 = assay: Cytotoxicity against human NCI-H23 cells by SRB method; format: functional; procedure, shortened: as §1
Malme-3M = assay: Cytotoxicity against human MALME-3M cells by SRB method; format: functional; procedure, shortened: as §1
SNB-19 = assay: Cytotoxicity against human SNB19 cells by SRB method; format: functional; procedure, shortened: as §2
NCI-H522 = assay: Cytotoxicity against human NCI-H522 cells by SRB method; format: functional; procedure, shortened: as §1
A498 = assay: Cytotoxicity against human A498 cells by SRB method; format: functional; procedure, shortened: as §1
LOX IMVI = assay: Cytotoxicity against human LOXIMVI cells by SRB method; format: functional; procedure, shortened: as §1
[10] = Cytotoxicity against human HCT15 cells by SRB method; format: functional; procedure, shortened: as §1
IGROV-1 = assay: Cytotoxicity against human IGROV1 cells by SRB method; format: functional; procedure, shortened: as §1
[11] = Cytotoxicity against human OVCAR3 cells by SRB method; format: functional; procedure, shortened: as §1
SK-MEL-2 = assay: Cytotoxicity against human SK-MEL-2 cells by SRB method; format: functional; procedure, shortened: as §1
mTORC1 (Homo sapiens) = mTORC1 (Homo sapiens) (UniProt P42345+Q8N122+Q9BVC4); assay: Inhibition of mTORC1 in human HeLa cells assessed as inhibition of S6 kinase phosphorylation at T389 up to 100 nM after 30 mins by Western blotting analysis; format: cell-based
mTORC1 (Homo sapiens), sequence (Q8N122 whole entry, looked up, other chains not shown): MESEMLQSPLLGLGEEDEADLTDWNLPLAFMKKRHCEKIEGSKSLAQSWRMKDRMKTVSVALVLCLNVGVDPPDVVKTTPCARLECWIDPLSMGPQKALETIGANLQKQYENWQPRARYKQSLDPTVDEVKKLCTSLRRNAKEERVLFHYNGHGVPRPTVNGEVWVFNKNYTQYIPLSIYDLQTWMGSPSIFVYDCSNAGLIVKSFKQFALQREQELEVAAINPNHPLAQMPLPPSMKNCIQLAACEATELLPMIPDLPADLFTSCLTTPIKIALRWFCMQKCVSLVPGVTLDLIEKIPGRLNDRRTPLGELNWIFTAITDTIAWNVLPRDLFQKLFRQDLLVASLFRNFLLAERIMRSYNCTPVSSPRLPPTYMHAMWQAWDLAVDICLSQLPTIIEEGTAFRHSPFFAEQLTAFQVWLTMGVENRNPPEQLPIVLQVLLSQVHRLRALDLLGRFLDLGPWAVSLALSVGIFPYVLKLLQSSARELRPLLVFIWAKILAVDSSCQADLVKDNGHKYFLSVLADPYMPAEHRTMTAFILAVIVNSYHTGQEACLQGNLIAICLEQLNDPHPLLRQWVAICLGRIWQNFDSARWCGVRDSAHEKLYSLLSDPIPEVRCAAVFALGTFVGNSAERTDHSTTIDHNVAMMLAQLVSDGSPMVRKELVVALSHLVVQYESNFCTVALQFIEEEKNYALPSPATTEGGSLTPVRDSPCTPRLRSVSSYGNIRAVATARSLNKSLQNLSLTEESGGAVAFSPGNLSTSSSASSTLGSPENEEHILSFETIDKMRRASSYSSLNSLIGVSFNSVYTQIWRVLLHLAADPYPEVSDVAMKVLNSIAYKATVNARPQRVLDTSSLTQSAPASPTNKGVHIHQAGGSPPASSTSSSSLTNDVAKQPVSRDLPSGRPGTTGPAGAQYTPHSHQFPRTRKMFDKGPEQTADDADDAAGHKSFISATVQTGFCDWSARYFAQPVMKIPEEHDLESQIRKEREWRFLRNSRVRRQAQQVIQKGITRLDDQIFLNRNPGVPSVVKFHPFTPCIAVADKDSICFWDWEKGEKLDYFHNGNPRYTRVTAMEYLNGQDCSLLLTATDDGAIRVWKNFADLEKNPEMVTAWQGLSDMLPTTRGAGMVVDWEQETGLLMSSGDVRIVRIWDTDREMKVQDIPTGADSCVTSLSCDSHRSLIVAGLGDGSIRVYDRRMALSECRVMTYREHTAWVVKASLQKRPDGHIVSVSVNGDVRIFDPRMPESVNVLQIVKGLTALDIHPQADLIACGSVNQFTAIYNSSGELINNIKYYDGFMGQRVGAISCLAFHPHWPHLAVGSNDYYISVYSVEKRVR
mTORC1 (Homo sapiens), sequence (Q9BVC4 whole entry, looked up, other chains not shown): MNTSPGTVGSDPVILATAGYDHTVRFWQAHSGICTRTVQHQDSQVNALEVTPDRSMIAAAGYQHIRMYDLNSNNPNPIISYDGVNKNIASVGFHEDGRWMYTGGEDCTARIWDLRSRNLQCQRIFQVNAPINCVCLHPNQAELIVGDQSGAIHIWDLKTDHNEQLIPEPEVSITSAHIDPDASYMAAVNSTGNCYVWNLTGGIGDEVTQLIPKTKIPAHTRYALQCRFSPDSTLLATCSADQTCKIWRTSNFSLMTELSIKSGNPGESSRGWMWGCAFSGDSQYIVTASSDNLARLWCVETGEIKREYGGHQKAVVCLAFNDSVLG
Procedure, shortened: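 HeLa whole-cell lysates after vehicle or compound treatment; equal protein on SDS-PAGE, PVDF blot probed for S6 kinase, P-T389-S6 kinase and actin, ECL detection.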

HeLa [12] = assay: Increase in H3K9 methylation in human HeLa cells assessed as high H3K9me3 expression at 200 nM after 1 to 24 hrs by immunoblotting analysis; format: functional, cell-based
Procedure, shortened: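 HeLa cells treated with vehicle or 200 nM for 1–24 h; log-phase cells lysed with protease inhibitors, equal protein by SDS-PAGE, PVDF transfer, probed for H3K9me3 and actin, ECL detection.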

U-251 = assay: Cytotoxicity against human U251 cells by SRB method; format: functional; procedure, shortened: as §2
[13] = read-out: LC50 (the source's name)

In the case of CC(C)[C@@]12SS[C@]3(C(=O)N1C)[C@@H](O)[C@]1(C45c6ccccc6N[C@H]4N4C(=O)[C@@]6(CO)SS[C@@]4(C(=O)N6C)[C@H]5O)c4ccccc4N[C@@H]1N3C2=O (stereo not given in full), the GI50 (MCF7) is reported as 10 nM, the TGI (MCF7) is reported as 55 nM and the CC50 (MCF7; [13]) is reported as 166 nM. For the same compound, the GI50 (A549) was 26.3 nM, the TGI (A549) was 93.3 nM and the CC50 (A549; [13]) was 263 nM. It also gave a GI50 ([1]; OVCAR-8) of 9.5 nM, a TGI ([1]; OVCAR-8) of 19.1 nM and a CC50 ([1]; OVCAR-8, read-out: LC50 (the source's name)) of 38 nM. For the same compound, the GI50 (SF-268) was 22.4 nM, the TGI (SF-268) was 107 nM and the CC50 (SF-268; [13]) was 417 nM. For the same compound, the GI50 (SK-MEL-28) was 12.6 nM, the TGI (SK-MEL-28) was 38 nM and the CC50 (SK-MEL-28; [13]) was 135 nM. For the same compound, the inhibition at 0.005 µM [2] was 38%, the GI50 (MDA-MB-435) was 10.7 nM and the TGI (MDA-MB-435) was 28.8 nM. The CC50 (MDA-MB-435; [13]) was 120 nM, the GI50 (SN12C) was 22.9 nM and the TGI (SN12C) was 525 nM. For the same compound, the CC50 (SN12C; [13]) was 1780 nM, the GI50 ([3]; HCT-116) was 12.3 nM and the TGI ([3]; HCT-116) was 51.3 nM. For the same compound, the CC50 ([3]; HCT-116, read-out: LC50 (the source's name)) was 162 nM, the GI50 (TK-10) was 11.7 nM and the TGI (TK-10) was 24.5 nM. The CC50 (TK-10; [13]) was 57.5 nM, the GI50 (SK-MEL-5) was 14.8 nM and the TGI (SK-MEL-5) was 57.5 nM. The CC50 (SK-MEL-5; [13]) was 151 nM, the GI50 (HeLa [4]) was 20 nM and the T/C [5] was 67%. For the same compound, the GI50 (HL-60(TB)) was 26.3 nM, the TGI (HL-60(TB)) was 195 nM and the CC50 (HL-60(TB); [13]) was greater than 50000 nM. For the same compound, the GI50 [6] was 33.9 nM, the TGI [6] was 120 nM and the CC50 [6, 13] was 355 nM. It also gave an IC50 [7] of 6.6 nM, a GI50 ([8]; UO-31) of 9.8 nM and a TGI ([8]; UO-31) of 26.3 nM. For the same compound, the CC50 ([8]; UO-31, read-out: LC50 (the source's name)) was 100 nM, the GI50 [9] was 26.3 nM and the TGI [9] was 447 nM. For the same compound, the GI50 (NCI-H23) was 16.2 nM, the TGI (NCI-H23) was 56.2 nM and the CC50 (NCI-H23; [13]) was 234 nM. The GI50 (Malme-3M) was 7.8 nM, the TGI (Malme-3M) was 18.6 nM and the CC50 (Malme-3M; [13]) was 45.7 nM. The GI50 (SNB-19) was 112 nM, the TGI (SNB-19) was 513 nM and the CC50 (SNB-19; [13]) was 1660 nM. It also gave a GI50 (NCI-H522) of 8.5 nM, a TGI (NCI-H522) of 17.8 nM and a CC50 (NCI-H522; [13]) of 38 nM. For the same compound, the GI50 (A498) was 9.8 nM, the TGI (A498) was 28.2 nM and the CC50 (A498; [13]) was 105 nM. The GI50 (LOX IMVI) was 8.3 nM, the TGI (LOX IMVI) was 21.4 nM and the CC50 (LOX IMVI; [13]) was 46.8 nM. For the same compound, the GI50 ([10]; HCT-15) was 17 nM, the TGI ([10]; HCT-15) was 89.1 nM and the CC50 ([10]; HCT-15, read-out: LC50 (the source's name)) was 479 nM. It also gave a GI50 (IGROV-1) of 24.5 nM, a TGI (IGROV-1) of 100 nM and a CC50 (IGROV-1; [13]) of 339 nM. The GI50 ([11]; OVCAR-3) was 10.7 nM, the TGI ([11]; OVCAR-3) was 26.3 nM and the CC50 ([11]; OVCAR-3, read-out: LC50 (the source's name)) was 85.1 nM. It also gave a GI50 (SK-MEL-2) of 9.8 nM, a TGI (SK-MEL-2) of 20.4 nM and a CC50 (SK-MEL-2; [13]) of 43.7 nM. For the same compound, the inhibition (mTORC1 (Homo sapiens)) was “inactive”, the Activity (HeLa [12]) was “Active” and the GI50 (U-251) was 17.8 nM. For the same compound, the TGI (U-251) was 61.7 nM and the CC50 (U-251; [13]) was 178 nM.
